These results are taken from ChEMBL document CHEMBL6120953, “Targeting Plasmodium falciparum IspD in the Methyl-d-erythritol Phosphate Pathway: Urea-Based Compounds with Nanomolar Potency on Target and Low-Micromolar Whole-Cell Activity” (J Med Chem, 2024).

In assay [1] the test system is Plasmodium falciparum. Put plainly: Uncompetitive inhibition of Plasmodium falciparum IspD at 19.5 to 625 uM in presence of MEP by lineweaver-burk plot analysis. Conditions: dose 19.5-625 µM. In short, it runs like this: (§1)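 LC-MS IspD assay without coupling enzymes: 0.1 μM PfIspD, 2.0 mM MgCl2 in 100 mM Tris-HCl pH 7.6, 1 mM DTT, preincubated with inhibitor 10 min at 37 °C. One substrate varied 0–500 μM with the other at 500 μM; 40 min at 37 °C, heat-stopped at 95 °C. CDP-ME product quantified by HILIC LC-MS/MS with internal standard; Lineweaver–Burk plots.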

Assay [2] concerns Plasmodium falciparum. Put plainly: Non-competitive inhibition of Plasmodium falciparum IspD at 19.5 to 625 uM in presence of CTP by lineweaver-burk plot analysis. The following applies: dose 19.5-625 µM. In short, it runs like this:
as §1

Calls of active or inactive are those of the source. No cut-off for these calls is given here.

With `N#Cc1ccc(NC(=O)Nc2cccc(S(=O)(=O)N3CCCC3)c2)cc1`, the inhibition result in the assay with Plasmodium falciparum [1] and in the assay on Plasmodium falciparum [2] was “Active” each time.
